Experimental data reported in ChEMBL document CHEMBL1949536, “Gliotoxin analogues from a marine-derived fungus, Penicillium sp., and their cytotoxic and histone methyltransferase inhibitory activities” (J Nat Prod, 2012).
Active and inactive are the calls of the source. No cut-off for these calls is given here.

Tests used:
[1] = test system: P388; assay: Cytotoxicity against mouse P388 cells after 96 hrs by MTT assay; type: functional, cell-based; settings: P388, 96 h
How it was run: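 P388 cells grown in RPMI-1640 with 10% FBS, kanamycin and 2-hydroxyethyl disulfide at 37 °C, 5% CO2; seeded at 1 × 10⁴ cells/mL, test solution in RPMI-1640 added, 96 h incubation. MTT (1 mg/mL) added for 3 h, cells dissolved in DMSO after centrifugation; IC₅₀ determined.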

[2] = biological target: T1, Histone-lysine N-methyltransferase EHMT2 (Homo sapiens, UniProt Q96KQ7); assay: Inhibition of HMT-G9a using S-adenosylmethionine and biotinylated H3 peptide after 1 hr
T1 sequence (Q96KQ7 whole entry): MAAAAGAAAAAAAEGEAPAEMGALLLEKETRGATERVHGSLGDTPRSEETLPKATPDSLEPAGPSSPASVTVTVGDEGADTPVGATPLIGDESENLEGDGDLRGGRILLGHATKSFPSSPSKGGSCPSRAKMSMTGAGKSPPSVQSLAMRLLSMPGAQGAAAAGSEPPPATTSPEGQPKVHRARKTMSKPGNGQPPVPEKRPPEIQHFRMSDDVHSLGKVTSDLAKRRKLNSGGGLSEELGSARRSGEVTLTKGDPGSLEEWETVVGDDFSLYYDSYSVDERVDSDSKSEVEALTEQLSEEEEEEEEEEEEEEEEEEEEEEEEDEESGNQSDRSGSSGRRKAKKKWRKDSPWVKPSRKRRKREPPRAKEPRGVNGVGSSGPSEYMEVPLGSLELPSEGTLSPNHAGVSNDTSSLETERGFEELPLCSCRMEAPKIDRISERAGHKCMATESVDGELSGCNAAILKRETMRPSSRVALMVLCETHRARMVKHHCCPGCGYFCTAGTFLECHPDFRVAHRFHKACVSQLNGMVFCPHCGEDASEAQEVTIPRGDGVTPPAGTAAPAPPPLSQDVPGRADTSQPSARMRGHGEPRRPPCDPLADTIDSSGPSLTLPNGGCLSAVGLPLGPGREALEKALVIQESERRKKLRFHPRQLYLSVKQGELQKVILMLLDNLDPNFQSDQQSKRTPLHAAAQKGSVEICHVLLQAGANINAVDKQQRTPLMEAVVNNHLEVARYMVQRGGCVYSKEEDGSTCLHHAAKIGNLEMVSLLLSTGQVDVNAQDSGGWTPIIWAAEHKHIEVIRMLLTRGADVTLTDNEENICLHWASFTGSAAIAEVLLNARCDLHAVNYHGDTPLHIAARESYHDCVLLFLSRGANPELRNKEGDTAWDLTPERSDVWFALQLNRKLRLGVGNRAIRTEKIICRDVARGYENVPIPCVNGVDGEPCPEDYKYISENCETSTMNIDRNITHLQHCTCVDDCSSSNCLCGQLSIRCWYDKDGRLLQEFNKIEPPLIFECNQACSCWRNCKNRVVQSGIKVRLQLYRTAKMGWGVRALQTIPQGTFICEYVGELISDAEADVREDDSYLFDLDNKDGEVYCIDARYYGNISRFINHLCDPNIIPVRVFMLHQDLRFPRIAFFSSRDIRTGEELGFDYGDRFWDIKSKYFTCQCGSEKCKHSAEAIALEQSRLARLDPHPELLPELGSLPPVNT
How it was run: (§1)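 GST-G9a (200 ng) or His-Set7/9 (931 ng) with BSA preincubated with compound (DMSO) in Tris-HCl pH 8.5 buffer with MgCl₂, KCl, 2-mercaptoethanol, sucrose, 1 h rt; then SAM (50 ng) and biotinylated H3 peptide (50 ng), 37 °C 2 h, boiled. Captured on streptavidin plate; G9a: anti-methylated-lysine antibody, Set7/9: anti-dimethyl-H3K4 antibody; HRP secondary, TMB, A650.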

[3] = biological target: T2, Histone-lysine N-methyltransferase SETD7 (Homo sapiens) (UniProt Q8WTS6); assay: Inhibition of HMT-set7/9 using S-adenosylmethionine and biotinylated H3 peptide at 100 uM after 1 hr; how it was run: as §1
T2 sequence (whole entry): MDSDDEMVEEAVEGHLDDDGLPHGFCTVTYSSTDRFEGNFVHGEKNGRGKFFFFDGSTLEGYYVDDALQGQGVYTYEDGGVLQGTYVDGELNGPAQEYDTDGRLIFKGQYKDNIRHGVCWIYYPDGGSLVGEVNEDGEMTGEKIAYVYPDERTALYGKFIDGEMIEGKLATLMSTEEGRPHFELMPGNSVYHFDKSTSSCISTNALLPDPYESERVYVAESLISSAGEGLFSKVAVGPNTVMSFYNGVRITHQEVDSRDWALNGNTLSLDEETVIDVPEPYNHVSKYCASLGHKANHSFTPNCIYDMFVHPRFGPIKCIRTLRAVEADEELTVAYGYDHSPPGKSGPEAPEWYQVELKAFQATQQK

Compound: C=C1C(=O)N2[C@H]3C(=CC=C[C@@H]3O)C[C@@]2(SC)C(=O)N1C
- IC50 [1]: 3400 nM
- IC50 [2]: > 100000 nM
- inhibition [3]: inactive

Compound: CN1C(=O)[C@]23Cc4ccccc4N2C(=O)[C@@]1(CO)SS3
- IC50 [1]: 58 nM
- IC50 [2]: 55000 nM
- inhibition [3]: inactive

Compound: CN1C(=O)[C@]23Cc4cccc(O)c4N2C(=O)[C@@]1(CO)SS3
- IC50 [1]: 56 nM
- IC50 [2]: 2600 nM
- inhibition [3]: inactive

Compound: CS[C@]1(CO)C(=O)N2[C@H]3C(=CC=C[C@@H]3O)C[C@@]2(SC)C(=O)N1C [BIS(DETHIO)BIS(METHYLTHIO)GLIOTOXIN]
- IC50 [1]: 110 nM
- IC50 [2]: > 100000 nM
- inhibition [3]: inactive

Compound: CS[C@]1(CO)C(=O)N2c3c(O)cccc3C[C@@]2(SC)C(=O)N1C [DEHYDROBIS(METHYLTHIO)GLIOTOXIN]
- IC50 [1]: 110 nM
- IC50 [2]: 58000 nM
- inhibition [3]: inactive

Compound: CN1C(=O)[C@]23CC4=CC=C[C@H](O)[C@H]4N2C(=O)[C@@]1(CO)SSSS3 [GLIOTOXIN G]
- IC50 [1]: 20 nM
- IC50 [2]: 2100 nM
- inhibition [3]: inactive

Compound: CN1C(=O)[C@]23CC4=CC=C[C@H](O)[C@H]4N2C(=O)[C@@]1(CO)SS3 [GLIOTOXIN]
- IC50 [1]: 24 nM
- IC50 [2]: 6400 nM
- inhibition [3]: inactive
